# Tests used:
# [1] = target: Aldo-keto reductase family 1 member B1 (Rattus norvegicus, UniProt P07943); test: Inhibition of aldose reductase in rat lens homogenate
# Outline: (§1)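 Crude enzyme was supernatant of rat lens homogenate. Reaction was started with NADPH at 30 °C, run 30 min and stopped with HCl. NADP was converted to a fluorescent product with NaOH/imidazole at 60 °C for 20 min. Read-out was fluorescence at ex 360/em 460 nm.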
# [2] = target: Aldo-keto reductase family 1 member B1 (Rattus norvegicus) (UniProt P07943); test: Inhibition of aldose reductase in rat lens homogenate at 100 uM; outline: as §1
# [3] = target: Aldo-keto reductase family 1 member B1 (Rattus norvegicus) (UniProt P07943); test: Inhibition of aldose reductase in rat lens homogenate at 30 uM; outline: as §1
IC50 [1],inhibition [2],Structure (SMILES),inhibition [3]
> 100 µM,10%,COc1cc([C@H]2c3c(cc(OC)c(O)c3OC)C[C@@H](CO)[C@@H]2CO)cc(OC)c1O,
> 100 µM,25%,CC1(C)C(=O)CC[C@]2(C)[C@H]3CC=C4[C@@H]5C[C@](C)(C(=O)O)C[C@H](O)[C@]5(C)CC[C@@]4(C)[C@]3(C)CC[C@@H]12,
> 100 µM,3%,CC1(C)CC[C@]2(C)CC[C@]3(C)C(=CC[C@@H]4[C@@]5(C)CCC(=O)C(C)(C)[C@@H]5CC[C@]43C)[C@@H]2C1,
> 100 µM,24%,COc1cc([C@H]2c3c(cc(OC)c(O)c3OC)C[C@@H](CO)[C@@H]2CO)ccc1O,
26 µM,,CC1(C)[C@@H](O)CC[C@]2(C)[C@H]3CC=C4[C@@H]5C[C@](C)(C(=O)O)C[C@@H](O)[C@]5(C)CC[C@@]4(C)[C@]3(C)CC[C@@H]12,
> 100 µM,8%,C[C@H]1C(=O)CC[C@@H]2[C@]1(C)CC[C@H]1[C@@]2(C)CC[C@@]2(C)[C@@H]3CC(C)(C)CC[C@]3(C)C[C@H](O)[C@]12C,
98 µM,,C[C@H]1C(=O)CC[C@@H]2[C@]1(C)CC[C@H]1[C@@]2(C)CC[C@@]2(C)[C@@H]3C[C@](C)(CO)CC[C@]3(C)CC[C@]12C [3-OXO-29-HYDROXYFRIEDELANE],
> 100 µM,26%,C[C@@H]1[C@H]2C3=CC[C@@H]4[C@@]5(C)CCC(=O)C(C)(C)[C@@H]5CC[C@@]4(C)[C@]3(C)CC[C@@]2(C)[C@@H](O)C[C@H]1C(=O)O [DEMETHYLREGELIN],
> 100 µM,36%,COc1cc([C@H]2c3cc(O)c(OC)cc3C[C@@H](CO)[C@@H]2CO)ccc1O [ISOLARICIRESINOL],
3.2 µM,,O=c1c2cc(O)c(O)cc2oc2cc(O)c([C@@H]3O[C@H](CO)[C@@H](O)[C@H](O)[C@H]3O)c(O)c12 [MANGIFERIN],
72 µM,,CC1(C)[C@@H](O)CC[C@]2(C)[C@H]3CC=C4[C@@H]5C[C@](C)(C(=O)O)C[C@H](O)[C@]5(C)CC[C@@]4(C)[C@]3(C)CC[C@@H]12 [MAYTENFOLIC ACID],
> 100 µM,44%,C[C@H]1C(=O)CC[C@@H]2[C@]1(C)CC[C@H]1[C@@]2(C)CC[C@@]2(C)[C@@H]3C[C@](C)(C(=O)O)CC[C@]3(C)CC[C@]12C [MAYTENOIC ACID],
> 100 µM,19%,C[C@@H]1[C@@]23CC[C@H]4[C@@](C)(CC[C@@]5(C)[C@@H]6C[C@](C)(C(=O)O)CC[C@]6(C)CC[C@]45C)[C@@H]2C[C@@H](O)[C@]1(O)OC3 [ORTHOSPHENIC ACID],
> 100 µM,2%,C[C@@H]1[C@@]23CC[C@H]4[C@@](C)(CC[C@@]5(C)[C@@H]6C[C@](C)(C(=O)O)CC[C@]6(C)CC[C@]45C)[C@@H]2CC[C@@]1(O)OC3 [SALASPERMIC ACID],
> 100 µM,27%,C[C@@H]1[C@H]2C3=CC[C@@H]4[C@@]5(C)CC[C@H](O)C(C)(C)[C@@H]5CC[C@@]4(C)[C@]3(C)CC[C@@]2(C)[C@@H](O)C[C@H]1C(=O)O [TRIPTERYGIC ACID A],
14 µM,,CC1=C2CC[C@H]3[C@@](C)(CC[C@@]4(C)[C@@H]5C[C@@H](C)C(=O)[C@@H](O)[C@]5(C)CC[C@]34C)[C@@H]2C[C@H](O)C1=O [TRIPTOCALLINE A],
100 µM,48%,C[C@H]1C(=O)[C@H](O)C[C@@H]2[C@]1(C)CC[C@H]1[C@@]2(C)CC[C@@]2(C)[C@@H]3C[C@](C)(C(=O)O)CC[C@]3(C)CC[C@]12C [WILFOLIC ACID C],
> 100 µM,6%,CC1(C)CC[C@]2(C)CC[C@]3(C)C(=CC[C@@H]4[C@@]5(C)CC[C@H](O)C(C)(C)[C@@H]5CC[C@]43C)[C@@H]2C1 [beta-AMYRIN],

Structure (SMILES),IC50 [1],inhibition [2],inhibition [3]
Oc1cc(O)c2c(c1)O[C@H](c1ccc(O)c(O)c1)[C@H](O)C2 [(-)-EPICATECHIN],> 30 µM,,41%
CC(=O)OC[C@]12[C@@H](OC(=O)c3ccccc3)C[C@@H]3[C@@H](OC(C)=O)[C@]1(OC3(C)C)[C@H](C)C[C@H](OC(C)=O)[C@@H]2O [CELAHIN C],95 µM,,
Oc1cc(O)c2c(c1)O[C@H](c1ccc(O)c(O)c1)[C@@H](O)C2 [CIANIDANOL],> 30 µM,,38%
Oc1cc(O)c2c(c1)O[C@H](c1cc(O)c(O)c(O)c1)[C@H](O)C2 [EPIGALLOCATECHIN],> 30 µM,,19%
Cc1c(O)c(O)cc2c1CC[C@H]1[C@@]2(C)CC[C@@]2(C)[C@@H]3C[C@@H](C)C(=O)[C@@H](O)[C@]3(C)CC[C@]12C [REGEOL A],30 µM,,
CC1=C(O)C(=O)C=C2C1=CC=C1[C@@]2(C)CC[C@@]2(C)[C@@H]3C[C@@H](C)C(=O)[C@@H](O)[C@]3(C)CC[C@]12C [TINGENIN B],7 µM,,
CC1=C(O)C(=O)C=C2C1=CC=C1[C@@]2(C)CC[C@@]2(C)[C@@H]3C[C@@H](C)C(=O)C[C@]3(C)CC[C@]12C [TINGENONE],13 µM,,
